Screens: PubChem BioAssay, Broad Institute
KDM4C inh = blocks human GASC-1 (KDM4C) demethylase activity. 96,000 compounds, 0.15% hits. inhibition, % at 12.5 µM. GST-KDM4C 2-372, H3K9me3 peptide, LANCE TR-FRET;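 active means mean replicate inhibition above about 25%, with at least 55% of replicates also reaching it, limit read from the data, passing the limit was not always enough; inconclusive means only one of those two conditions met; inactive means neither condition met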
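reagent = H3K9me3 peptide substrate, Fe(II), 2-oxoglutarate | system = GST-tagged GASC-1 (JMJD2C) catalytic fragment, aa 2-372 | amount = enzyme final amount 10 nM | read-out = Fall in 671/618 emission ratio as inhibition | medium = HEPES buffer, pH 7.5, plus ascorbate | schedule = 30 min reaction, 60 min detection, RT | measured by = LANCE TR-FRET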
T cruzi growth-1 = T. cruzi proliferation inhibition; T. cruzi beta-gal in NIH3T3, GalScreen luminescence, 90 h; inhibition, % at 8.34 µM; 77,000 compounds, 5.9% hits;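 active means mean inhibition above about 93%, with at least 55% of replicates each passing it, limit read from the data, passing the limit was not always enough; inconclusive means only one of those two conditions holds; inactive means neither condition holds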
Pf Dd2 growth = blocks growth of Plasmodium falciparum Dd2 parasites; 94,000 compounds, 2.3% hits; activity change, % at 10 µM; P. falciparum Dd2 growth, SYBR Green, 72 h; stronger effect = lower value; in the data active means activity change below about -80%; inconclusive means no clear call, values can overlap the other calls
IDH1 R132H inh = blocks human IDH1 R132H reductase activity. diaphorase/resazurin fluorescence, 60 min. inhibition, % at 10 µM. 70,000 compounds, 0.18% hits. AID 624101; in the data active means inhibition above about 34%; inconclusive means no clear call, values can overlap the other calls; inactive means below about 11%;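 further: 0% = DMSO and 100% = no enzyme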
Target sequence (O75874 whole entry R132H): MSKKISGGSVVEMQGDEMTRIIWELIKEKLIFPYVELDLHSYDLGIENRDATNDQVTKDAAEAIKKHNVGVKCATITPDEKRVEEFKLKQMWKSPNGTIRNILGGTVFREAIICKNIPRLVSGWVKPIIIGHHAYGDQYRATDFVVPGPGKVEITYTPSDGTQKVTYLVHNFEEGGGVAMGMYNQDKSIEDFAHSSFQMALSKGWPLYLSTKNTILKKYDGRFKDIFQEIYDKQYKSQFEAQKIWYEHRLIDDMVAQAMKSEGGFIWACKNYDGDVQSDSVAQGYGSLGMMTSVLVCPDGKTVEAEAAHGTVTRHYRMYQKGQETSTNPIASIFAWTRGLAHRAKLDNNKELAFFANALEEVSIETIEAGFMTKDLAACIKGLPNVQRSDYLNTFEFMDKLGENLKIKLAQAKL
T cruzi growth-2 = blocks T. cruzi growth in NIH3T3 host cells | shares compounds with T cruzi growth-1 | T. cruzi beta-gal in NIH3T3, GalScreen luminescence, 90 h | inhibition, % at 8.35 µM | 5,600 compounds, 72% hits | AID 651739;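 active means mean replicate inhibition above about 95% and at least 55% of replicates individually reaching it, limit read from the data; inconclusive means only one of the two criteria is met; inactive means neither criterion is met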
T cruzi growth-3 = inhibitors of T. cruzi proliferation; shares compounds with T cruzi growth-1; T. cruzi beta-gal in NIH3T3, GalScreen luminescence, 90 h; inhibition, % at 2.09 µM; 5,600 compounds, 21% hits; AID 651740;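 active means mean inhibition above about 95%, with at least 55% of replicates also reaching it, limit read from the data; inconclusive means meets just one of the two conditions; inactive means meets neither condition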;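 further: plate controls were neutral control median for no effect and positive control median for full effect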
3T3 cytotox = kills mouse NIH/3T3 fibroblasts. cytotoxicity (signal decrease), % at 8.35 µM. 5,600 compounds, 14% hits. AID 651742. NIH/3T3 viability, CellTiter-Glo ATP luminescence, 90 h. shares compounds with T cruzi growth-1;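 active means mean signal decrease across replicates above about 35% based on untreated-well scatter, with enough replicates individually passing, limit read from the data; inconclusive means no rule stated though some were filed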;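 further: 0% = median of neutral control wells and 100% = median of positive control wells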
NIH3T3 tox 2 = kills mouse NIH/3T3 fibroblasts; shares compounds with T cruzi growth-1; 5,600 compounds, 56% hits; inhibition, % at 24.9 µM; NIH/3T3 viability, CellTiter-Glo ATP luminescence, 90 h; AID 651744;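 active means mean loss of cell viability signal at or above a set limit, and enough replicates individually reaching it; inconclusive means meets only the mean limit or only the replicate share; inactive means meets neither condition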;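 further: 0% = median of neutral control wells and 100% = median of positive control wells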
Active calls of the source: *; ? = inconclusive; . = not tested or not shown. The list is not random: actives were taken first. Their share in the collection is about 5.8%.

SMILES	KDM4C inh	T cruzi growth-1	Pf Dd2 growth	IDH1 R132H inh	T cruzi growth-2	T cruzi growth-3	3T3 cytotox	NIH3T3 tox 2
CC(C)CC#Cc1cnc2c(c1)C(=O)N([C@@H](C)CO)C[C@@H](C)[C@@H](CN(C)Cc1cccc(F)c1)O2	-1	99*	-30	-1	106*	83	23	45*
N#C[C@@H]1[C@H](c2ccc(C#CCC3CCCC3)cc2)[C@H](CO)N1C(=O)CN1CCOCC1	-2	?	-41	.	102*	107*	22	77*
C[C@@H]1CN([C@@H](C)CO)C(=O)c2cc(NC(=O)Nc3ccccc3)ccc2O[C@@H](C)CCCCO[C@H]1CN(C)CC1CCCCC1	-1	97*	-75	2	23	8	-1	4
C[C@H]1CN([C@@H](C)CO)C(=O)c2cccc(NC(=O)c3ccncc3)c2O[C@H]1CN(C)Cc1ccncc1	-1	50	11	.	.	.	.	.
CCCNC(=O)N1[C@H](CO)[C@H]2c3ccccc3N(C(=O)NC(C)C)C[C@H]21	2	-3	-47	.	.	.	.	.
O=C(NCC[C@@H]1CC[C@@H](NS(=O)(=O)c2ccc(Cl)cc2)[C@H](CO)O1)c1ccccc1F	0	21	-1	0	.	.	.	.
O=C(c1cccnc1)N1CCCCN2[C@H](CO)[C@@H](c3ccc(C#Cc4ccccn4)cc3)[C@H]2C1	0	38	34	.	.	.	.	.
CN1C(=O)c2cc(NC(=O)Nc3cccc(Cl)c3)ccc2OC[C@H]2O[C@H](CC(=O)NCCc3ccncc3)CC[C@@H]21	-1	-12	-24	.	.	.	.	.
COc1cccc(CNC(=O)[C@@H]2[C@@H](CO)[C@@H]3Cn4c(cccc4=O)[C@H]2N3C(=O)C2CCCCC2)c1	-1	96*	.	.	42	26	20	1
COc1ccccc1S(=O)(=O)N1CC[C@@H]2[C@@H](CO)Nc3ccc(-c4ccccc4F)cc3[C@@H]21	-2	?	2	.	104*	86	24	41*
O=C(CSc1ncnc2scc(-c3ccccc3)c12)c1ccccc1	.	.	.	1	.	.	.	.
C[C@H](CO)N1C[C@H](C)[C@@H](CN(C)S(=O)(=O)c2ccccc2F)Oc2ncc(/C=C/c3ccccc3)cc2C1=O	-4	126*	-72	0	101*	55	25	26
C[C@@H]1CCCCO[C@@H](CN(C)S(=O)(=O)c2ccc(F)cc2)[C@H](C)CN([C@H](C)CO)C(=O)c2cc(NS(=O)(=O)c3ccc(Cl)cc3)ccc2O1	0	95	-55	.	.	.	.	.
CCCNC(=O)[C@@H]1[C@@H](CO)[C@@H]2Cn3c(ccc(-c4cccc(OC)c4)c3=O)[C@H]1N2CCC	0	100*	5	.	52	11	7	14
COc1ccc(C(=O)Nc2ccc3c(c2)C(=O)N(C)C[C@@H](OC)[C@H](C)CN(C(C)=O)[C@H](C)CO3)cc1	0	79	5	0	.	.	.	.
CCCC#Cc1ccc2c(c1)O[C@H](CN(C)C(=O)c1ccncc1)[C@@H](C)CN([C@@H](C)CO)S2(=O)=O	-3	80	-49	7	.	.	.	.
O=C(N[C@@H]1CC[C@H](CC(=O)N2CCC(Cc3ccccc3)CC2)O[C@H]1CO)c1cnccn1	0	.	12	0	.	.	.	.
C[C@H](CO)N1C[C@H](C)[C@H](CN(C)C(=O)c2ccc(N3CCN(C)CC3)cc2)OCc2cn(nn2)CCCC1=O	2	?	11	0	-57	-15	-16	-12
C[C@H]1CN([C@@H](C)CO)S(=O)(=O)c2ccc(-c3ccncc3)cc2O[C@@H]1CN(C)Cc1ccncc1	0	100*	-36	.	96*	97*	30	65*
CC(=O)N[C@H]1C[C@@H]2O[C@@H](CO)CC[C@@H]2O[C@@H]1CCc1ccc(-c2ccc(F)cc2)cc1	.	.	-25	.	.	.	.	.
C[C@H](CO)N1C[C@H](C)[C@@H](CN(C)C(=O)NC2CCCCC2)Oc2ccc(NC(=O)Nc3ccc(F)cc3)cc2C1=O	1	-14	-3	1	.	.	.	.
C[C@H]1CCCCO[C@H](CN(C)C)[C@@H](C)CN([C@@H](C)CO)C(=O)c2cc(NC(=O)Nc3cccc4ccccc34)ccc2O1	1	29	-59	-9	.	.	.	.
CCC(=O)Nc1ccc2c(c1)OC[C@H](C)N(CCc1ccccc1)C[C@H](C)[C@@H](OC)CN(C)C2=O	0	.	-22	.	.	.	.	.
CCC(=O)N1[C@H](CO)[C@H]2c3ccccc3N(C(=O)c3cccc(OC)c3)C[C@H]21	2	31	-7	.	.	.	.	.
CCCC(=O)Nc1ccc2c(c1)OC[C@H](C)N(CCC(F)(F)F)C[C@@H](C)[C@@H](OC)CN(C)C2=O	0	6	5	0	.	.	.	.
SMILES	KDM4C inh	T cruzi growth-1	Pf Dd2 growth	IDH1 R132H inh	T cruzi growth-2	T cruzi growth-3	3T3 cytotox	NIH3T3 tox 2
COCC#Cc1ccc2c(c1)O[C@@H](CN(C)Cc1ccccc1)[C@@H](C)CN([C@@H](C)CO)S2(=O)=O	1	91	-57	-1	.	.	.	.
COc1ccc(-c2ccc([C@@H]3[C@H](C#N)N(C(=O)C4CC4)[C@H]3CO)cc2)cc1	1	58	-12	.	.	.	.	.
C[C@H](NC(=O)C[C@@H]1C=C[C@@H](NC(=O)Nc2ccc3c(c2)OCO3)[C@H](CO)O1)c1ccccc1	0	-8	-14	-1	.	.	.	.
CCC(=O)N[C@@H]1C=C[C@H](CC(=O)NCc2ccccc2OC)O[C@@H]1CO	2	-58	11	0	.	.	.	.
O=C(C[C@@H]1CC[C@@H]2[C@H](COC[C@H](O)CN2Cc2cc(F)ccc2F)O1)N1CCc2ccccc2C1	1	100*	-60	.	83	4	-15	20
C[C@@H]1CN([C@@H](C)CO)S(=O)(=O)c2ccc(-c3ccncc3)cc2O[C@H]1CN(C)C(=O)CC1CC1	5	118*	-6	1	84	86	3	?
CO[C@H]1CN(C)C(=O)c2ccc(NC(=O)C3CC3)cc2OC[C@H](C)N(C(=O)c2cccnc2)C[C@@H]1C	1	112*	29	0	-186	22	-7	-17
CCCNC(=O)[C@@H]1[C@@H](CO)[C@@H]2Cn3c(ccc(C4=CCCC4)c3=O)[C@H]1N2C(C)=O	2	106*	13	.	108*	16	3	-6
